Measured values taken from ChEMBL document CHEMBL1137015, “Improved, selective, human intestinal carboxylesterase inhibitors designed to modulate 7-ethyl-10-[4-(1-piperidino)-1-piperidino]carbonyloxycamptothecin (Irinotecan; CPT-11) toxicity” (J Med Chem, 2009).
Active and inactive are the calls of the source.

Key:
[1] = Inhibition of human intestinal CE-mediated O-nitrophenyl acetate hydrolysis by spectrophotometry
How it was run: (§1)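 Enzyme activity read spectrophotometrically as release of o-nitrophenol from o-nitrophenyl acetate across increasing inhibitor concentrations. Inhibitors were freshly dissolved in DMSO, typically as 10mM stocks. Fractional inhibition was plotted against inhibitor concentration and fitted to a partial-inhibition equation including Ks, α and β. Inhibition mode was chosen by Akaike's information criteria, and Ki was taken from the best-fit model.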

Liver carboxylesterase 1 = target: T1, Liver carboxylesterase 1 (Homo sapiens, UniProt P23141); assay: Inhibition of human liver CE1-mediated O-nitrophenyl acetate hydrolysis by spectrophotometry; how it was run: as §1
T1 sequence (P23141 whole entry): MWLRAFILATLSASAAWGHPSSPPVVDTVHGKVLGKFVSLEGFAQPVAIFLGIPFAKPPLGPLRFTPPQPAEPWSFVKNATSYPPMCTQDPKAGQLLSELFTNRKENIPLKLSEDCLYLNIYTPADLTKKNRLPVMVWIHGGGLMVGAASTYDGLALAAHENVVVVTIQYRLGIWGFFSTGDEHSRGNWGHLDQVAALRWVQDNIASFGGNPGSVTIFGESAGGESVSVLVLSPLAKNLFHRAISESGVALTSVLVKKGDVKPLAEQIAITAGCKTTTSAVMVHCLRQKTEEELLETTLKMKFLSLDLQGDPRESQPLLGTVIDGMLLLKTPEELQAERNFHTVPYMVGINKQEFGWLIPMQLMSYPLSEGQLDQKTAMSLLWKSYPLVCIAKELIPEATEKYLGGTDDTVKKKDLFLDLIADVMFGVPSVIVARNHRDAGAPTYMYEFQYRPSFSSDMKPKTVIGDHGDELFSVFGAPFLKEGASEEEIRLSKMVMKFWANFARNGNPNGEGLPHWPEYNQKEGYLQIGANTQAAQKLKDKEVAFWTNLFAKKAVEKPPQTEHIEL

[2] = target: Acetylcholinesterase (Homo sapiens) (UniProt P22303); assay: Inhibition of human AchE using acetylthiocholine as substrate by spectrophotometric multiwell plate assay
[3] = target: Cholinesterase (Homo sapiens) (UniProt P06276); assay: Inhibition of human BchE using butyrylthiocholine as substrate by spectrophotometric multiwell plate assay
[4] = Inhibition of human intestinal CE-mediated irinotecan hydrolysis
How it was run: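 Human intestinal CE (25 U per reaction; 1 U converts 1 nmole o-nitrophenyl acetate/min) with 20µM CPT-11 in 50mM Hepes pH7.4, inhibitor 1nM to 100µM. Incubated 37°C for 5 min, stopped with cold acidified methanol, centrifuged. SN-38 measured by reverse phase HPLC. Fractional inhibition fitted to partial inhibition equation, model chosen by Akaike's criteria, Ki from best fit.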

Cholinesterase (Homo sapiens), sequence (P06276 whole entry): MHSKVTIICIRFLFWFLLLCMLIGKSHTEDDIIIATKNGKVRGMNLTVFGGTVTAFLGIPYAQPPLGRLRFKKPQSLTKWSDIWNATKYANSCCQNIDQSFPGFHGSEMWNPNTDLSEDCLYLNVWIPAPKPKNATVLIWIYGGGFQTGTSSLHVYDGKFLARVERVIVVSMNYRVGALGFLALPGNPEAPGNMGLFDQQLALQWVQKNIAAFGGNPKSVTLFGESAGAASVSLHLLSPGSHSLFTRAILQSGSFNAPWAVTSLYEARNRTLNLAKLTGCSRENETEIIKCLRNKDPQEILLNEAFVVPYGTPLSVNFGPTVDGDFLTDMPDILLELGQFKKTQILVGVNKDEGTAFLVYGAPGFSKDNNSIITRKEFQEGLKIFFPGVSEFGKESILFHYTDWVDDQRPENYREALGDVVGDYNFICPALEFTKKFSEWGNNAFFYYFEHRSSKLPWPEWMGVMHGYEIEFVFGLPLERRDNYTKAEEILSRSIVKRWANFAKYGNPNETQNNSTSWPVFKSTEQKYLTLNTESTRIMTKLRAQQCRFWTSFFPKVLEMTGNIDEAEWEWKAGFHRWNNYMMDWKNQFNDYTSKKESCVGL
Acetylcholinesterase (Homo sapiens), sequence (P22303 whole entry): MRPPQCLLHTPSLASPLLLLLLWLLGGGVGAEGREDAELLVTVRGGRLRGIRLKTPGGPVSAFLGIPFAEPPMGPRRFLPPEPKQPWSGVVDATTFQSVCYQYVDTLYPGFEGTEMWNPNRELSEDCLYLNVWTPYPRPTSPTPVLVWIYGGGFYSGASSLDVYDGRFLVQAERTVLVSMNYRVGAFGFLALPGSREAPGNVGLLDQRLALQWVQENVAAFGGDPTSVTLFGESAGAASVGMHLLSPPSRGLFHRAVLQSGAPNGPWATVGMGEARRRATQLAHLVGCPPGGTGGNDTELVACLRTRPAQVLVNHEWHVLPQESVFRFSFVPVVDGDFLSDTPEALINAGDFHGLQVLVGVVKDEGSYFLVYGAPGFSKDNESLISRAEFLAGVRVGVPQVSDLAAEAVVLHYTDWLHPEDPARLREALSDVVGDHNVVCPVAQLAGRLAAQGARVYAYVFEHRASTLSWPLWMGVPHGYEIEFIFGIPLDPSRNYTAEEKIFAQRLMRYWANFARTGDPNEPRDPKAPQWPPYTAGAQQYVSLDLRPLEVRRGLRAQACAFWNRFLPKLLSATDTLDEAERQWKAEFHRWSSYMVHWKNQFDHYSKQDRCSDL

| Compound | Ki [1] [nM] | Ki (Liver carboxylesterase 1) [nM] | Activity [2] | Activity [3] | Ki [4] [nM] |
| --- | --- | --- | --- | --- | --- |
| Cc1ccc(C)c(S(=O)(=O)Nc2ccc(NS(=O)(=O)c3ccc(F)cc3)cc2)c1 | 240 | > 100000 | inactive | inactive | – |
| O=S(=O)(Nc1c(F)c(F)c(NS(=O)(=O)c2ccc(Br)cc2)c(F)c1F)c1ccc(Br)cc1 | 23.4 | > 100000 | inactive | inactive | 28 |
| Cc1c(C)c(NS(=O)(=O)c2cccc(Br)c2)c(C)c(C)c1NS(=O)(=O)c1cccc(Br)c1 | 1570 | > 100000 | inactive | inactive | – |
| O=S(=O)(Nc1ccc(NS(=O)(=O)c2cc(F)cc(F)c2)cc1)c1cc(F)cc(F)c1 | 246 | > 100000 | inactive | inactive | – |
| O=S(=O)(Nc1ccc(NS(=O)(=O)c2ccccc2F)cc1)c1ccccc1F | 1450 | > 100000 | inactive | inactive | – |
| Cc1ccc(S(=O)(=O)Nc2ccc(NS(=O)(=O)c3ccc(F)c(F)c3)cc2)cc1 | 194 | > 100000 | inactive | inactive | – |
| O=S(=O)(Nc1ccc(NS(=O)(=O)c2ccc(Cl)c(Cl)c2)cc1)c1ccc(Cl)c(Cl)c1 | 91.5 | > 100000 | inactive | inactive | – |
| O=C(O)c1ccc(S(=O)(=O)Nc2ccc(NS(=O)(=O)c3ccc(F)cc3)cc2)cc1 | > 100000 | > 100000 | inactive | inactive | – |
| O=S(=O)(Nc1ccc(NS(=O)(=O)c2cc(F)c(F)c(F)c2)cc1)c1cc(F)c(F)c(F)c1 | 210 | > 100000 | inactive | inactive | 192 |
| Cc1cc(NS(=O)(=O)c2ccccc2)ccc1NS(=O)(=O)c1ccccc1 | 365 | – | inactive | inactive | 238 |
| COc1ccc(S(=O)(=O)Nc2ccc(NS(=O)(=O)c3ccc(F)cc3)cc2)cc1 | 568 | > 100000 | inactive | inactive | – |
| O=S(=O)(Nc1ccc(NS(=O)(=O)c2cc(Cl)cc(Cl)c2)cc1)c1cc(Cl)cc(Cl)c1 | 385 | > 100000 | inactive | inactive | – |
| O=S(=O)(Nc1ccc(NS(=O)(=O)c2ccc(F)c(F)c2)cc1)c1ccccc1 | 488 | > 100000 | inactive | inactive | – |
| O=S(=O)(Nc1c(F)c(F)c(NS(=O)(=O)c2ccc(Cl)cc2)c(F)c1F)c1ccc(Cl)cc1 | 41.5 | – | inactive | inactive | 110 |
| O=S(=O)(Nc1ccc(NS(=O)(=O)c2ccc(Br)cc2)cc1)c1ccc(Br)cc1 | 85.2 | > 100000 | inactive | inactive | 44 |
| Cc1c(C)c(NS(=O)(=O)c2ccc(Br)cc2)c(C)c(C)c1NS(=O)(=O)c1ccc(Br)cc1 | 3240 | > 100000 | inactive | inactive | > 100000 |
| Cc1ccc(S(=O)(=O)Nc2ccc(NS(=O)(=O)c3cc(F)ccc3F)cc2)cc1 | 467 | > 100000 | inactive | inactive | – |
| O=S(=O)(Nc1cc(Br)c(NS(=O)(=O)c2ccc(Cl)cc2)cc1Br)c1ccc(Cl)cc1 | > 100000 | > 100000 | inactive | inactive | – |
| O=S(=O)(Nc1ccc2c(c1)Cc1cc(NS(=O)(=O)c3cc(F)c(F)c(F)c3)ccc1-2)c1cc(F)c(F)c(F)c1 | 18.6 | > 100000 | inactive | inactive | 58.1 |
| O=S(=O)(Nc1c(F)c(F)c(NS(=O)(=O)c2ccc(F)cc2)c(F)c1F)c1ccc(F)cc1 | 314 | > 100000 | inactive | inactive | – |
| O=S(=O)(Nc1ccc(Oc2ccccc2)cc1)c1ccc(Br)cc1 | 165 | – | inactive | inactive | > 100000 |
| O=S(=O)(Nc1ccc(NS(=O)(=O)c2ccccc2)c(Cl)c1)c1ccccc1 | 696 | > 100000 | inactive | inactive | – |

| Compound | Ki [1] [nM] | Ki (Liver carboxylesterase 1) [nM] | Activity [2] | Activity [3] | Ki [4] [nM] |
| --- | --- | --- | --- | --- | --- |
| O=S(=O)(Nc1ccc(NS(=O)(=O)c2cc(Cl)c(Cl)cc2Cl)cc1)c1cc(Cl)c(Cl)cc1Cl | > 100000 | > 100000 | inactive | inactive | – |
| Cc1c(C)c(NS(=O)(=O)c2cccc(Cl)c2)c(C)c(C)c1NS(=O)(=O)c1cccc(Cl)c1 | 2060 | > 100000 | inactive | inactive | – |
| CS(=O)(=O)Nc1ccc(SSc2ccc(NS(C)(=O)=O)cc2)cc1 | 767 | – | inactive | inactive | > 100000 |
| O=S(=O)(Nc1ccc(NS(=O)(=O)c2ccc(Cl)cc2)cc1)c1ccc(F)cc1 | 200 | > 100000 | inactive | inactive | – |
| O=S(=O)(Nc1ccc(NS(=O)(=O)c2cccc(Cl)c2Cl)cc1)c1cccc(Cl)c1Cl | 268 | > 100000 | inactive | inactive | – |
| Cc1c(C)c(NS(=O)(=O)c2ccc(Cl)cc2)c(C)c(C)c1NS(=O)(=O)c1ccc(Cl)cc1 | 2010 | > 100000 | inactive | inactive | – |
| Cc1ccc(S(=O)(=O)Nc2ccc(NS(=O)(=O)c3ccc(F)cc3F)cc2)cc1 | 385 | > 100000 | inactive | inactive | – |
| O=S(=O)(Nc1ccc(NS(=O)(=O)c2ccc3ccccc3c2)cc1)c1ccc2ccccc2c1 | 1580 | > 100000 | inactive | inactive | – |
| Cc1ccc(S(=O)(=O)Nc2ccc(NS(=O)(=O)c3ccc(F)cc3)cc2)cc1 | 281 | > 100000 | inactive | inactive | – |
| O=S(=O)(Nc1cc(Br)c(NS(=O)(=O)c2ccccc2)cc1Br)c1ccccc1 | > 100000 | > 100000 | inactive | inactive | – |
| CNC(=O)c1ccc(S(=O)(=O)Nc2ccc(NS(=O)(=O)c3ccc(F)cc3)cc2)cc1 | > 100000 | > 100000 | inactive | inactive | – |
| O=S(=O)(Nc1ccc(NS(=O)(=O)c2ccc(F)c(F)c2)cc1)c1ccc(F)c(F)c1 | 160 | > 100000 | inactive | inactive | – |
| Cc1ccc(C(=O)O)cc1S(=O)(=O)Nc1ccc(NS(=O)(=O)c2ccc(F)cc2)cc1 | 693 | > 100000 | inactive | inactive | – |
| O=S(=O)(Nc1cc(Cl)c(NS(=O)(=O)c2ccc(Cl)cc2)cc1Cl)c1ccc(Cl)cc1 | 455 | > 100000 | inactive | inactive | – |
| O=S(=O)(Nc1ccc(NS(=O)(=O)c2ccc(Cl)cc2)cc1)c1ccc(Cl)cc1 | – | – | inactive | inactive | 141 |
| Cc1ccc(S(=O)(=O)Nc2ccc(NS(=O)(=O)c3ccc(Cl)cc3)cc2)cc1 | 161 | > 100000 | inactive | inactive | – |
| CCOc1ccc(NS(=O)(=O)c2ccc(Cl)cc2)cc1 | 1310 | – | inactive | inactive | 3220 |
| O=S(=O)(Nc1ccc(NS(=O)(=O)c2cc(Cl)ccc2Cl)cc1)c1cc(Cl)ccc1Cl | 119 | > 100000 | inactive | inactive | – |
| Cc1c(C)c(NS(=O)(=O)c2ccc(Cl)c(Cl)c2)c(C)c(C)c1NS(=O)(=O)c1ccc(Cl)c(Cl)c1 | 344 | > 100000 | inactive | inactive | – |
| O=S(=O)(Nc1ccc(NS(=O)(=O)c2ccc(Cl)cc2)c2ccccc12)c1ccc(Cl)cc1 | 194 | – | inactive | inactive | > 100000 |
| O=S(=O)(Nc1c(Cl)c(Cl)c(NS(=O)(=O)c2ccccc2)c(Cl)c1Cl)c1ccccc1 | 451 | – | inactive | inactive | > 100000 |
